ChEMBL document CHEMBL1781932 (J Med Chem, 2011)
In brackets after ≈: the same amount, converted by molar mass.

Tests used:
Type in all cases: functional
Klebsiella pneumoniae [1] = test: Antimicrobial activity against tetracycline-resistant Klebsiella pneumoniae isolate 153 harboring tetA gene by CLSI dilution method
Streptococcus pneumoniae [2] = test: Antimicrobial activity against tetracycline-resistant Streptococcus pneumoniae isolate 160 harboring tetM gene by CLSI dilution method
Streptococcus pneumoniae [3] = test: Antimicrobial activity against tetracycline-susceptible Streptococcus pneumoniae isolate 106 by CLSI dilution method
In short: (§1)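 Broth microdilution per CLSI in fresh cation-adjusted Mueller Hinton broth, kept at 4 °C before testing, with defibrinated horse blood added as appropriate. Strains were from ATCC. MIC in µg/mL. Runs were accepted when comparator antibiotics against ATCC quality-control strains fell within recommended ranges.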

Staphylococcus aureus [4] = test: Antimicrobial activity against tetracycline-resistant Staphylococcus aureus isolate 158 harboring tetK gene by CLSI dilution method
Enterococcus faecalis [5] = test: Antimicrobial activity against tetracycline-resistant Enterococcus faecalis isolate 159 harboring […] gene by CLSI dilution method
Acinetobacter baumannii = test: Antimicrobial activity against tetracycline-susceptible Acinetobacter baumannii isolate 110 by CLSI dilution method; in short: as §1
Staphylococcus aureus [6] = test: Antimicrobial activity against methicillin-, tetracycline-resistant Staphylococcus aureus isolate 161 harboring tetM gene by CLSI dilution method
Staphylococcus aureus [7] = test: Antimicrobial activity against tetracycline-susceptible Staphylococcus aureus isolate 101 by CLSI dilution method
Enterococcus faecalis [8] = test: Antimicrobial activity against tetracycline-susceptible Enterococcus faecalis isolate 103 by CLSI dilution method; in short: as §1
Escherichia coli [9] = test: Antimicrobial activity against tetracycline-susceptible Escherichia coli isolate 107 by CLSI dilution method; in short: as §1
Escherichia coli [10] = test: Antimicrobial activity against tetracycline-resistant Escherichia coli isolate 155 harboring tetA gene by CLSI dilution method
Klebsiella pneumoniae [11] = test: Antimicrobial activity against tetracycline-susceptible Klebsiella pneumoniae isolate 109 by CLSI dilution method; in short: as §1
Enterobacter cloacae = test: Antimicrobial activity against tetracycline-susceptible Enterobacter cloacae isolate 108 by CLSI dilution method; in short: as §1
Pseudomonas aeruginosa = test: Antimicrobial activity against tetracycline-susceptible Pseudomonas aeruginosa isolate 111 by CLSI dilution method; in short: as §1

Row | SMILES | MIC (Klebsiella pneumoniae [1]) [µg/mL] | MIC (Streptococcus pneumoniae [2]) [µg/mL] | MIC (Streptococcus pneumoniae [3]) [µg/mL] | MIC (Staphylococcus aureus [4]) [µg/mL] | MIC (Enterococcus faecalis [5]) [µg/mL] | MIC (Acinetobacter baumannii) [µg/mL] | MIC (Staphylococcus aureus [6]) [µg/mL] | MIC (Staphylococcus aureus [7]) [µg/mL] | MIC (Enterococcus faecalis [8]) [µg/mL] | MIC (Escherichia coli [9]) [µg/mL] | MIC (Escherichia coli [10]) [µg/mL] | MIC (Klebsiella pneumoniae [11]) [µg/mL] | MIC (Enterobacter cloacae) [µg/mL] | MIC (Pseudomonas aeruginosa) [µg/mL]
1 | CN(C)c1c2c(c(O)c3cc(F)ccc13)C(=O)C1=C(O)[C@]3(O)C(=O)C(C(N)=O)=C(O)[C@@H](N(C)C)[C@@H]3C[C@@H]1C2 | > 32 | 4 (≈ 7.61 µM) | 2 (≈ 3.81 µM) | 0.125 (≈ 0.238 µM) | 0.25 (≈ 0.476 µM) | 16 (≈ 30.4 µM) | 1 (≈ 1.9 µM) | 0.25 (≈ 0.476 µM) | 0.25 (≈ 0.476 µM) | > 32 | > 32 | > 32 | > 32 | > 32
2 | CN(C)[C@@H]1C(O)=C(C(N)=O)C(=O)[C@@]2(O)C(O)=C3C(=O)c4c(cc5ccc(CN(C)S(C)(=O)=O)cc5c4O)C[C@H]3C[C@@H]12 | > 32 | 4 (≈ 6.83 µM) | 1 (≈ 1.71 µM) | 2 (≈ 3.42 µM) | 2 (≈ 3.42 µM) | > 32 | 2 (≈ 3.42 µM) | 2 (≈ 3.42 µM) | 2 (≈ 3.42 µM) | > 32 | > 32 | > 32 | > 32 | > 32
3 | CN(C)c1ccc(-c2ccc3cc4c(c(O)c3c2)C(=O)C2=C(O)[C@]3(O)C(=O)C(C(N)=O)=C(O)[C@@H](N(C)C)[C@@H]3C[C@@H]2C4)cc1 | > 32 | > 32 | > 32 | 16 (≈ 27.4 µM) | 16 (≈ 27.4 µM) | > 32 | > 32 | > 32 | > 32 | > 32 | > 32 | > 32 | > 32 | > 32
4 | CC(C)Oc1c2c(c(O)c3cc(CN4CCC4)ccc13)C(=O)C1=C(O)[C@]3(O)C(=O)C(C(N)=O)=C(O)[C@@H](N(C)C)[C@@H]3C[C@@H]1C2 | 32 (≈ 54.1 µM) | 0.0625 (≈ 0.106 µM) | 0.0313 (≈ 0.0529 µM) | 0.25 (≈ 0.423 µM) | 4 (≈ 6.76 µM) | 2 (≈ 3.38 µM) | 4 (≈ 6.76 µM) | 0.125 (≈ 0.211 µM) | 0.5 (≈ 0.845 µM) | 4 (≈ 6.76 µM) | 16 (≈ 27 µM) | 16 (≈ 27 µM) | 16 (≈ 27 µM) | > 32
5 | CNc1cccc2c(O)c3c(cc12)C[C@H]1C[C@H]2[C@H](N(C)C)C(O)=C(C(N)=O)C(=O)[C@@]2(O)C(O)=C1C3=O | > 32 | 16 (≈ 32.4 µM) | 4 (≈ 8.11 µM) | 2 (≈ 4.05 µM) | 4 (≈ 8.11 µM) | 32 (≈ 64.8 µM) | 4 (≈ 8.11 µM) | 2 (≈ 4.05 µM) | 4 (≈ 8.11 µM) | > 32 | > 32 | > 32 | > 32 | > 32
6 | CCCNCc1ccc2cc3c(c(O)c2c1)C(=O)C1=C(O)[C@]2(O)C(=O)C(C(N)=O)=C(O)[C@@H](N(C)C)[C@@H]2C[C@@H]1C3 | 4 (≈ 7.47 µM) | 0.25 (≈ 0.467 µM) | 0.0156 (≈ 0.0291 µM) | 0.25 (≈ 0.467 µM) | 4 (≈ 7.47 µM) | 1 (≈ 1.87 µM) | 2 (≈ 3.73 µM) | 0.5 (≈ 0.934 µM) | 0.5 (≈ 0.934 µM) | 1 (≈ 1.87 µM) | 4 (≈ 7.47 µM) | 2 (≈ 3.73 µM) | 2 (≈ 3.73 µM) | 32 (≈ 59.7 µM)
7 | CN(C)[C@@H]1C(O)=C(C(N)=O)C(=O)[C@@]2(O)C(O)=C3C(=O)c4c(cc5ccc(-c6ccccc6)cc5c4O)C[C@H]3C[C@@H]12 | > 32 | > 32 | > 32 | 4 (≈ 7.4 µM) | 0.5 (≈ 0.925 µM) | > 32 | 8 (≈ 14.8 µM) | 2 (≈ 3.7 µM) | 2 (≈ 3.7 µM) | > 32 | > 32 | > 32 | > 32 | > 32
8 | CN(C)c1ccc2c(O)c3c(cc2c1)C[C@H]1C[C@H]2[C@H](N(C)C)C(O)=C(C(N)=O)C(=O)[C@@]2(O)C(O)=C1C3=O | > 32 | 32 (≈ 63 µM) | 16 (≈ 31.5 µM) | 2 (≈ 3.94 µM) | 4 (≈ 7.88 µM) | > 32 | 4 (≈ 7.88 µM) | 2 (≈ 3.94 µM) | 4 (≈ 7.88 µM) | > 32 | > 32 | > 32 | > 32 | > 32
9 | COc1c2c(c(O)c3cc(CN4CCCC4)ccc13)C(=O)C1=C(O)[C@]3(O)C(=O)C(C(N)=O)=C(O)[C@@H](N(C)C)[C@@H]3C[C@@H]1C2 | 8 (≈ 13.8 µM) | 0.25 (≈ 0.433 µM) | 0.0156 (≈ 0.027 µM) | 0.125 (≈ 0.216 µM) | 4 (≈ 6.92 µM) | 1 (≈ 1.73 µM) | 2 (≈ 3.46 µM) | 0.25 (≈ 0.433 µM) | 0.25 (≈ 0.433 µM) | 1 (≈ 1.73 µM) | 8 (≈ 13.8 µM) | 4 (≈ 6.92 µM) | 4 (≈ 6.92 µM) | 16 (≈ 27.7 µM)
10 | CCCOc1c2c(c(O)c3cc(CN4CCC4)ccc13)C(=O)C1=C(O)[C@]3(O)C(=O)C(C(N)=O)=C(O)[C@@H](N(C)C)[C@@H]3C[C@@H]1C2 | 32 (≈ 54.1 µM) | 0.0625 (≈ 0.106 µM) | 0.0156 (≈ 0.0264 µM) | 0.25 (≈ 0.423 µM) | 2 (≈ 3.38 µM) | 1 (≈ 1.69 µM) | 2 (≈ 3.38 µM) | 0.125 (≈ 0.211 µM) | 0.25 (≈ 0.423 µM) | 2 (≈ 3.38 µM) | 16 (≈ 27 µM) | 8 (≈ 13.5 µM) | 16 (≈ 27 µM) | 32 (≈ 54.1 µM)
11 | CN(C)[C@@H]1C(O)=C(C(N)=O)C(=O)[C@@]2(O)C(O)=C3C(=O)c4c(c(Cl)c5ccc(F)cc5c4O)C[C@H]3C[C@@H]12 | > 32 | > 32 | > 32 | 2 (≈ 3.87 µM) | 2 (≈ 3.87 µM) | > 32 | 2 (≈ 3.87 µM) | 2 (≈ 3.87 µM) | 2 (≈ 3.87 µM) | > 32 | > 32 | > 32 | > 32 | > 32
12 | CN(Cc1ccc2cc3c(c(O)c2c1)C(=O)C1=C(O)[C@]2(O)C(=O)C(C(N)=O)=C(O)[C@@H](N(C)C)[C@@H]2C[C@@H]1C3)c1ccccc1 | > 32 | 2 (≈ 3.43 µM) | 2 (≈ 3.43 µM) | 1 (≈ 1.71 µM) | 4 (≈ 6.85 µM) | > 32 | 8 (≈ 13.7 µM) | 1 (≈ 1.71 µM) | 4 (≈ 6.85 µM) | > 32 | > 32 | > 32 | > 32 | > 32
13 | CC(=O)NC1CN(Cc2ccc3cc4c(c(O)c3c2)C(=O)C2=C(O)[C@]3(O)C(=O)C(C(N)=O)=C(O)[C@@H](N(C)C)[C@@H]3C[C@@H]2C4)C1 | 16 (≈ 27.1 µM) | 2 (≈ 3.39 µM) | 0.25 (≈ 0.423 µM) | 2 (≈ 3.39 µM) | 16 (≈ 27.1 µM) | 16 (≈ 27.1 µM) | 8 (≈ 13.5 µM) | 2 (≈ 3.39 µM) | 2 (≈ 3.39 µM) | 4 (≈ 6.77 µM) | 16 (≈ 27.1 µM) | 16 (≈ 27.1 µM) | 8 (≈ 13.5 µM) | > 32
14 | CN(C)[C@@H]1C(O)=C(C(N)=O)C(=O)[C@@]2(O)C(O)=C3C(=O)c4c(c(OCC(O)CO)c5ccc(CN6CCC6)cc5c4O)C[C@H]3C[C@@H]12 (some centres not stated) | > 32 | 16 (≈ 25.7 µM) | 4 (≈ 6.41 µM) | > 32 | > 32 | > 32 | > 32 | > 32 | 32 (≈ 51.3 µM) | > 32 | > 32 | > 32 | > 32 | > 32
15 | COCCNCc1ccc2c(N(C)C)c3c(c(O)c2c1)C(=O)C1=C(O)[C@]2(O)C(=O)C(C(N)=O)=C(O)[C@@H](N(C)C)[C@@H]2C[C@@H]1C3 | 32 (≈ 53.8 µM) | 1 (≈ 1.68 µM) | 0.0625 (≈ 0.105 µM) | 0.5 (≈ 0.841 µM) | 8 (≈ 13.5 µM) | 2 (≈ 3.36 µM) | 8 (≈ 13.5 µM) | 0.5 (≈ 0.841 µM) | 1 (≈ 1.68 µM) | 4 (≈ 6.73 µM) | 32 (≈ 53.8 µM) | 16 (≈ 26.9 µM) | 16 (≈ 26.9 µM) | > 32
16 | CN(C)[C@@H]1C(O)=C(C(N)=O)C(=O)[C@@]2(O)C(O)=C3C(=O)c4c(cc5c(CNC6CC6)cccc5c4O)C[C@H]3C[C@@H]12 | > 32 | 4 (≈ 7.5 µM) | 0.5 (≈ 0.937 µM) | 1 (≈ 1.87 µM) | 16 (≈ 30 µM) | 4 (≈ 7.5 µM) | 16 (≈ 30 µM) | 2 (≈ 3.75 µM) | 4 (≈ 7.5 µM) | 16 (≈ 30 µM) | > 32 | 32 (≈ 60 µM) | > 32 | > 32
17 | CN(C)[C@@H]1C(O)=C(C(N)=O)C(=O)[C@@]2(O)C(O)=C3C(=O)c4c(cc5ccc(CN6CC(F)(F)C6)cc5c4O)C[C@H]3C[C@@H]12 | > 32 | 4 (≈ 7.02 µM) | 2 (≈ 3.51 µM) | 1 (≈ 1.76 µM) | 1 (≈ 1.76 µM) | > 32 | 1 (≈ 1.76 µM) | 1 (≈ 1.76 µM) | 1 (≈ 1.76 µM) | > 32 | > 32 | > 32 | > 32 | > 32
18 | CNCc1ccc2cc3c(c(O)c2c1)C(=O)C1=C(O)[C@]2(O)C(=O)C(C(N)=O)=C(O)[C@@H](N(C)C)[C@@H]2C[C@@H]1C3 | 8 (≈ 15.8 µM) | 1 (≈ 1.97 µM) | 0.0625 (≈ 0.123 µM) | 1 (≈ 1.97 µM) | 4 (≈ 7.88 µM) | 4 (≈ 7.88 µM) | 4 (≈ 7.88 µM) | 0.5 (≈ 0.985 µM) | 0.5 (≈ 0.985 µM) | 1 (≈ 1.97 µM) | 16 (≈ 31.5 µM) | 4 (≈ 7.88 µM) | 2 (≈ 3.94 µM) | 16 (≈ 31.5 µM)
